# According to ChEMBL document CHEMBL1124397, “A novel class of "GABAergic" agents: 1-aryl-3-(aminoalkylidene)oxindoles” (J Med Chem, 1989):
# Assays:
# [1] = molecular target: GABA-A receptor; anion channel (Rattus norvegicus) (UniProt O09028+P15431+P18506+P18508+P19969+P20236+P23574+P23576+P28471+P28473+P30191+P62813+P63079+P63138+Q91ZM7+Q9ES14); experiment: Antagonism of mercaptopropionic acid (MPA) induced convulsions in mouse; assay type: functional, organism-based
# [2] = Ability to displace [3H]flunitrazepam ([3H]-FNP) binding to mouse brain after intraperitoneal administration at a dose 320 umol/kg; assay type: functional, organism-based; conditions: at 320 µmol/kg
# Summary of the method: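 Mice in groups of five got test agent or vehicle ip 1 h before iv [3H]FNP at 200 μCi/kg, then were killed 20 min later by cervical dislocation. Brains were frozen and homogenized in 40 volumes of ice-cold 50 mM Tris-HCl pH 7.7. Triplicate samples were filtered on glass fiber, washed with cold buffer and counted. Bound label is expressed as % of vehicle-treated mice.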
# Mus musculus [3] = experiment: Activity tested to antagonise cyclic GMP after administration of isoniazid in mouse brain; assay type: functional
# P23576 = experiment: Administered at a dose 320 umol/kg intraperitoneally before [3H]Flunitrazepam ([3H]-FNP) in mouse brain expressed as percent of control; assay type: functional, tissue-based
# P23576, sequence (P23576 whole entry): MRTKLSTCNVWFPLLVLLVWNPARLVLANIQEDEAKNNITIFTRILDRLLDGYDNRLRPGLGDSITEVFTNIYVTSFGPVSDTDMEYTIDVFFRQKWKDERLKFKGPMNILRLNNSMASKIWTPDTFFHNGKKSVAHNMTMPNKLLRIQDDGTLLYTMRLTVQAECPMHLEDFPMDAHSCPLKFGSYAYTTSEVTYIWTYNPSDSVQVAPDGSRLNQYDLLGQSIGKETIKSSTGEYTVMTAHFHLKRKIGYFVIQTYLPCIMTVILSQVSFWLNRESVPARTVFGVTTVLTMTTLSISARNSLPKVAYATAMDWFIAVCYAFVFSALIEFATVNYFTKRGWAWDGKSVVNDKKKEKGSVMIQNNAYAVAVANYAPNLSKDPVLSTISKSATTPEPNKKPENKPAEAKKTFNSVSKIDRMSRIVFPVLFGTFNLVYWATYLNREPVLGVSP
# Summary of the method: (§1)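 Mice in groups of five received test compound or vehicle ip 1 h before 200 μCi/kg [3H]FNP iv and were killed 20 min later. Brains were homogenized in 40 volumes of ice-cold 50 mM Tris-HCl pH 7.7. Triplicate 1.0-mL samples were filtered on glass fiber, washed with cold buffer and counted. Bound FNP is given as % of vehicle-treated mice.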
# Mus musculus [4] = experiment: Activity to antagonise cyclic GMP after administration of isoniazid in mouse brain; value ranges from 1-3.2; assay type: functional
# [5] = Toxicity measured in mouse by subcutaneous administration; assay type: organism-based; conditions: in vivo, sc
# Summary of the method: (§2)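 Mouse LD50 in mg/kg after sc or ip dosing, by the route named in each line.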
# [6] = Toxicity was measured in mouse by intraperitoneal administration; conditions: in vivo, ip; summary of the method: as §2
# Mus musculus [7] = experiment: Activity to antagonise cyclic GMP after administration of isoniazid in mouse brain; value ranges from 3.2-10; assay type: functional
# [8] = Toxicity was measured in mouse by intraperitoneal administration; value ranges from 32-100; conditions: in vivo, ip; summary of the method: as §2
# Mus musculus [9] = experiment: Compound was tested for enhancement of [3H]Flunitrazepam ([3H]FNP) binding to mouse brain after intraperitoneal administration at a dose 32uM/kg, expressed as percent of control; assay type: functional; summary of the method: as §1
# Mus musculus [10] = experiment: Activity to antagonise mercaptopropionic acid (MPA) induced convulsions in mouse after subcutaneous administration; assay type: functional; conditions: sc
# Summary of the method: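 Male Swiss CD mice (17–21 g), fasted 18 h, in groups of five. […] One hour later MPA 32 mg/kg ip. Protection meant no convulsions during 10 min of observation.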
# Mus musculus [11] = experiment: Compound was tested for enhancement of [3H]flunitrazepam ([3H]-FNP) binding to mouse brain after intraperitoneal administration at a dose 3.2uM/kg, expressed as percent of control; assay type: functional; summary of the method: as §1
# Mus musculus [12] = experiment: Compound was tested for enhancement of [3H]Flunitrazepam ([3H]FNP) binding to mouse brain after intraperitoneal administration at a dose 10uM/kg, expressed as percent of control; assay type: functional; summary of the method: as §1
smiles,measurement,setting,value
CN(C)/C=C1\C(=O)N(c2cccc(-c3ccccc3)c2)c2ccccc21,ED50,[1],> 100 mg/kg
CN(C)/C=C1\C(=O)N(c2cccc(C#N)c2)c2ccccc21,[3H]flunitrazepam binding,[2],192%
same,ED50,[1],> 100 mg/kg
C/C(=C1/C(=O)N(c2cccc(Cl)c2)c2ccccc21)N(C)C,ED50,Mus musculus [3],1 mg/kg
same,ED50,[1],13.3 mg/kg
CN(C)C(=O)c1cccc(N2C(=O)/C(=C3/CCCN3C)c3ccccc32)c1,Control,P23576,164%
same,ED50,[1],> 100 mg/kg
C/N=C\c1c(O)n(-c2cccc(Cl)c2)c2ccccc12,[3H]flunitrazepam binding,[2],119%
same,ED50,[1],> 100 mg/kg
Oc1c(C2=NCCCCC2)c2ccccc2n1-c1ccccc1,ED50,[1],> 100 mg/kg
CCc1cccc(N2C(=O)/C(=C\N(C)C)c3ccccc32)c1,ED50,[1],14.1 mg/kg
CN(C)/C=C1\C(=O)N(c2cccc(C(=O)N(C)C)c2)c2ccccc21,ED50,[1],> 100 mg/kg
COc1ccc(N2C(=O)/C(=C\N(C)C)c3ccccc32)cc1OC,[3H]flunitrazepam binding,[2],138%
same,ED50,Mus musculus [3],< 10 mg/kg
same,ED50,[1],> 100 mg/kg
CN(/C=C1\C(=O)N(c2cccc(Cl)c2)c2ccccc21)Cc1ccccc1,Control,P23576,135%
same,ED50,[1],> 100 mg/kg
CN1CCCC/C1=C1/C(=O)N(c2cccc(Cl)c2)c2ccccc21,Control,P23576,135%
same,ED50,[1],> 100 mg/kg
CN(C)/C(=C1\C(=O)N(c2cccc(Cl)c2)c2ccccc21)c1ccccc1,ED50,[1],> 100 mg/kg
COc1ccc(Cl)cc1N1C(=O)/C(=C\N(C)C)c2ccccc21,[3H]flunitrazepam binding,[2],149%
same,ED50,[1],> 100 mg/kg
CN(C)/C=C1\C(=O)N(c2cccc(C=O)c2)c2ccccc21,ED50,[1],> 100 mg/kg
COc1ccc(N2C(=O)/C(=C3/CCCN3C)c3ccccc32)cc1F,Control,P23576,225%
same,ED50,[1],5.6 mg/kg
CN1CCC/C1=C1/C(=O)N(c2cccc(C#N)c2)c2ccccc21,Control,P23576,121%
same,ED50,[1],> 100 mg/kg
CCCN(/C=C1\C(=O)N(c2cccc(Cl)c2)c2ccccc21)CCC,ED50,[1],> 100 mg/kg
CN1CCC/C1=C1/C(=O)N(c2ccccc2)c2ccccc21,Control,P23576,143%
same,ED50,[1],> 100 mg/kg
O=C1/C(=C\N2CCCC2)c2ccccc2N1c1cccc(Cl)c1,ED50,[1],> 100 mg/kg
Oc1c(/C=N/Cc2ccccc2)c2ccccc2n1-c1cccc(Cl)c1,ED50,[1],> 100 mg/kg
O=C1/C(=C2/CCCN2Cc2ccc(Cl)cc2)c2ccccc2N1c1cccc(Cl)c1,Control,P23576,131%
same,ED50,[1],> 100 mg/kg
CN1CCC/C1=C1/C(=O)N(c2ccccc2)c2cccc(Cl)c21,Control,P23576,190%
same,ED50,[1],> 100 mg/kg
O=C1/C(=C2/CCCN2c2ccccc2)c2ccccc2N1c1cccc(Cl)c1,Control,P23576,125%
same,ED50,[1],> 100 mg/kg
Cc1cccc(N2C(=O)/C(=C\N(C)C)c3ccccc32)c1,[3H]flunitrazepam binding,[2],184%
same,ED50,[1],14.1 mg/kg
COc1ccc(-n2c(O)c(C3=NCCC3)c3ccccc32)cc1F,ED50,[1],56 mg/kg
CN(C)/C=C1\C(=O)N(c2cccc(Cl)c2)c2cccc(Cl)c21,ED50,[1],> 100 mg/kg
O=C1/C(=C2/CCCN2Cc2ccccc2)c2ccccc2N1c1cccc(Cl)c1,Control,P23576,149%
same,ED50,[1],> 100 mg/kg
CN1CCC/C1=C1/C(=O)N(c2ccc(Cl)cc2)c2ccccc21,Control,P23576,127%
same,ED50,[1],> 56 mg/kg
COc1ccc(N2C(=O)/C(=C\N(C)C)c3ccccc32)cc1,[3H]flunitrazepam binding,[2],153%
same,ED50,[1],48.2 mg/kg
CN(C)/C=C1\C(=O)N(c2cccc(Cl)c2)c2ccc(Cl)cc21,ED50,[1],> 100 mg/kg
COc1ccc(N2C(=O)/C(=C\N(C)C)c3ccccc32)cc1Cl,[3H]flunitrazepam binding,[2],244%
same,ED50,[1],7.2 mg/kg
O=C1/C(=C\N2CCCCC2)c2ccccc2N1c1cccc(Cl)c1,[3H]flunitrazepam binding,[2],131%
same,ED50,[1],> 56 mg/kg
CN(C)/C=C1\C(=O)N(c2cccc(Cl)c2)c2ccccc21,ED50,Mus musculus [4],1 mg/kg
same,ED50,[1],26.1 mg/kg
CCO/C=C1\C(=O)N(c2cccc(Cl)c2)c2ccccc21,ED50,[1],> 100 mg/kg
CCN(/C=C1\C(=O)N(c2cccc(Cl)c2)c2ccccc21)CC,ED50,[1],18 mg/kg
Cc1ccc(N2C(=O)/C(=C\N(C)C)c3ccccc32)cc1,ED50,[1],56 mg/kg
COc1c(C)cc(N2C(=O)/C(=C\N(C)C)c3ccccc32)cc1Cl,ED50,[1],15.3 mg/kg
CN(/C=C1\C(=O)N(c2cccc(Cl)c2)c2ccccc21)c1ccccc1,[3H]flunitrazepam binding,[2],133%
same,ED50,[1],> 100 mg/kg
CN1CCC/C1=C1/C(=O)N(c2ccccc2)c2cc(Cl)ccc21,Control,P23576,158%
same,ED50,[1],> 100 mg/kg
CN(C)/C=C1\C(=O)N(c2ccccc2)c2ccccc21,ED50,[1],> 100 mg/kg
COc1ccc(N2C(=O)/C(=C\N(C)C)c3ccccc32)cc1F,[3H]flunitrazepam binding,[2],194%
same,ED50,[1],6.6 mg/kg
CN(C)/C=C1\C(=O)N(c2cccc([N+](=O)[O-])c2)c2ccccc21,[3H]flunitrazepam binding,[2],171%
same,ED50,[1],> 100 mg/kg
CCOc1cccc(N2C(=O)/C(=C\N(C)C)c3ccccc32)c1,ED50,[1],27.9 mg/kg
C/C(=C1/C(=O)N(c2ccccc2)c2cc(Cl)ccc21)N(C)C,ED50,[1],35.9 mg/kg
CN(C)/C=C1\C(=O)N(c2cccc(Cl)c2)c2cc(Cl)ccc21,ED50,[1],> 100 mg/kg
Oc1c(C2=NCCCCC2)c2ccccc2n1-c1cccc(Cl)c1,Control,P23576,138%
same,ED50,[1],> 100 mg/kg
CN(C)/C=C1\C(=O)N(c2ccc(N(C)C)cc2)c2ccccc21,ED50,[1],> 100 mg/kg
CN(C)/C=C1\C(=O)N(c2cccc(Br)c2)c2ccccc21,ED50,[1],> 100 mg/kg
COc1ccc(N2C(=O)/C(=C(/C)N(C)C)c3ccccc32)cc1Cl,ED50,[1],2.8 mg/kg
CN(C)/C=C1\C(=O)N(c2cccc(F)c2)c2ccccc21,ED50,[1],39.9 mg/kg
NC(=O)CCC/N=C(\c1ccc(Cl)cc1)c1cc(F)ccc1O [PROGABIDE],LD50,[5],> 1000 mg/kg
same,LD50,[6],~1000 mg/kg
same,ED50,Mus musculus [3],< 32 mg/kg
same,ED50,[1],> 100 mg/kg
COc1ccc2c(c1)/C(=C/N(C)C)C(=O)N2c1cccc(Cl)c1,ED50,[1],> 100 mg/kg
CN(C)/C=C1\C(=O)N(c2cc(Cl)ccc2Cl)c2ccccc21,[3H]flunitrazepam binding,[2],147%
same,ED50,Mus musculus [3],~10 mg/kg
same,ED50,[1],> 100 mg/kg
CN(C)/C=C1\C(=O)N(c2ccccc2)c2cc(Cl)ccc21,ED50,[1],> 100 mg/kg
CC(=N)c1c(O)n(-c2cccc(Cl)c2)c2ccccc12,[3H]flunitrazepam binding,[2],103%
same,ED50,[1],> 100 mg/kg
CN(C)/C=C1\C(=O)N(c2cc(Cl)cc(Cl)c2)c2ccccc21,[3H]flunitrazepam binding,[2],153%
same,ED50,[1],> 100 mg/kg
CN(C)/C=C1\C(=O)N(c2ccccc2Cl)c2ccccc21,ED50,Mus musculus [7],3.2 mg/kg
same,ED50,[1],> 100 mg/kg
CCC/N=C/c1c(O)n(-c2cccc(Cl)c2)c2ccccc12,ED50,[1],> 56 mg/kg
CN(C)/C=C1\C(=O)N(c2cccc(O)c2)c2ccccc21,ED50,[1],> 100 mg/kg
CCN1CCC/C1=C1/C(=O)N(c2cccc(Cl)c2)c2ccccc21,Control,P23576,164%
same,ED50,[1],> 100 mg/kg
CN(C)/C=C1\C(=O)N(c2ccc(Cl)cc2)c2ccccc21,ED50,[1],> 100 mg/kg
CN(C)/C=C1\C(=O)N(c2cccc(Cl)c2)c2c(Cl)cccc21,[3H]flunitrazepam binding,[2],169%
same,ED50,[1],> 100 mg/kg
COc1ccc(N2C(=O)/C(=C(/C)N(C)C)c3ccccc32)cc1,ED50,[1],> 100 mg/kg
COc1ccc(N2C(=O)/C(=C\N(C)C)c3ccccc32)cc1C,ED50,[1],9.1 mg/kg
Cc1ccccc1N1C(=O)/C(=C\N(C)C)c2ccccc21,ED50,[1],18 mg/kg
COc1ccc(N2C(=O)/C(=C3/CCCN3C)c3ccccc32)cc1Cl,Control,P23576,220%
same,LD50,[5],≥ 320 mg/kg
same,LD50,[8],32 mg/kg
same,Control,Mus musculus [9],159%
same,ED50,Mus musculus [10],3.6 mg/kg
same,Control,Mus musculus [11],115%
same,Control,Mus musculus [12],128%
CN1CCC/C1=C1/C(=O)N(c2cccc(Cl)c2)c2cc(Cl)ccc21,Control,P23576,189%
same,ED50,[1],> 100 mg/kg
CN(C)/C=C1\C(=O)N(c2cccc(C(F)(F)F)c2)c2ccccc21,[3H]flunitrazepam binding,[2],131%
same,ED50,[1],22.2 mg/kg
COc1cccc(N2C(=O)/C(=C\N(C)C)c3ccccc32)c1,[3H]flunitrazepam binding,[2],217%
same,ED50,Mus musculus [3],< 10 mg/kg
same,ED50,[1],27.9 mg/kg
C/C(=C1/C(=O)N(c2ccccc2)c2cc(Cl)ccc21)N1CCCC1,[3H]flunitrazepam binding,[2],213%
same,ED50,[1],> 56 mg/kg
N=C(c1c(O)n(-c2cccc(Cl)c2)c2ccccc12)C(F)(F)F,ED50,[1],> 56 mg/kg
COc1ccc(N2C(=O)/C(=C(/C)N(C)C)c3ccccc32)cc1F,[3H]flunitrazepam binding,[2],157%
same,ED50,[1],> 100 mg/kg
O=C1/C(=C\n2ccnc2)c2ccccc2N1c1cccc(Cl)c1,Control,P23576,139%
same,ED50,[1],> 100 mg/kg
CSc1ccc(N2C(=O)/C(=C\N(C)C)c3ccccc32)cc1,ED50,[1],56 mg/kg
C/C(=C1/C(=O)N(c2cccc(C)c2)c2ccccc21)N(C)C,ED50,[1],17.8 mg/kg
N=Cc1c(O)n(-c2cccc(Cl)c2)c2ccccc12,[3H]flunitrazepam binding,[2],134%
same,ED50,[1],22.1 mg/kg
CC(=N)c1c(O)n(-c2ccccc2)c2cc(Cl)ccc12,ED50,[1],> 56 mg/kg
O=C1/C(=C\N2CCOCC2)c2ccccc2N1c1cccc(Cl)c1,[3H]flunitrazepam binding,[2],121%
same,ED50,[1],> 100 mg/kg
